Drawing on ChEMBL document CHEMBL2331385, “Evaluation of adamantane hydroxamates as botulinum neurotoxin inhibitors: synthesis, crystallography, modeling, kinetic and cellular based studies” (Bioorg Med Chem, 2013), this text covers IC50, Ki and Activity for 21 compounds.

Data set [1] addresses T1, Botulinum neurotoxin type A (Clostridium botulinum, UniProt P0DPI0). Kind of data set: Inhibition of Clostridium botulinum BoNT/A Hall A hyper protease light chain (1-425aa) using SNAPtide as substrate by FRET assay. The gist of the method: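 Recombinant BoNT/A light chain (residues 1-425) cleaving the FRET peptide SNAPtide at 5 μM, with 0.01 % Triton X-100. Inhibitor concentration varied; IC50 taken from fluorescence signal.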

Data set [2] addresses T1, Botulinum neurotoxin type A. Kind of data set: Competitive inhibition of Clostridium botulinum BoNT/A Hall A hyper protease light chain (1-425aa) using SNAP-66mer (141-206aa) as substrate by FRET assay.
A short description of data set [3]: Cytotoxicity against stem cell-derived neurons (unknown origin) at 20 uM after 22 hrs. The gist of the method:
(§1)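 Primary rat spinal cord cells or stem cell-derived neurons exposed to compound. Cytotoxicity judged from low overall protein signal on Western blot.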

Data set [4] is described as follows: Cytotoxicity against stem cell-derived neurons (unknown origin) at 500 uM after 22 hrs. The gist of the method: as §1
Data set [5] is described as follows: Cytotoxicity against rat spinal cord cells at 20 uM after 22 hrs. It counts as cell-based. The gist of the method: as §1
For data set [6], the target named is Botulinum neurotoxin type A (Clostridium botulinum) (UniProt P0DPI0). Kind of data set: Inhibition of Clostridium botulinum BoNT/A protease light chain in stem cell-derived neurons (unknown origin) assessed as inhibition of SNAP-25 cleavage at 0.5 to 50 uM after 22 hrs by Western blot analysis. For orientation: A western blot detects proteins with antibodies after separation by electrophoresis.

Data set [7] in a line: Cytotoxicity against rat spinal cord cells at 500 uM after 22 hrs. The format is cell-based. A digest of the protocol:
as §1

Data set [8] concerns the target Botulinum neurotoxin type A (Clostridium botulinum) (UniProt P0DPI0). Kind of data set: Inhibition of Clostridium botulinum BoNT/A protease light chain in rat spinal cord cells assessed as inhibition of SNAP-25 cleavage at 0.5 to 50 uM after 22 hrs by Western blot analysis. It counts as cell-based.
Data set [9] is described as follows: Cytotoxicity against rat spinal cord cells at 50 uM after 22 hrs. The format is cell-based. The gist of the method:
as §1

pIC50, pKi: −log10 of the molar value. Activity calls are given as the source filed them. No cut-off for these calls is given here. Some results are limits rather than exact numbers.

Sequence of Botulinum neurotoxin type A (Clostridium botulinum) (P0DPI0 2-448 limits assumed): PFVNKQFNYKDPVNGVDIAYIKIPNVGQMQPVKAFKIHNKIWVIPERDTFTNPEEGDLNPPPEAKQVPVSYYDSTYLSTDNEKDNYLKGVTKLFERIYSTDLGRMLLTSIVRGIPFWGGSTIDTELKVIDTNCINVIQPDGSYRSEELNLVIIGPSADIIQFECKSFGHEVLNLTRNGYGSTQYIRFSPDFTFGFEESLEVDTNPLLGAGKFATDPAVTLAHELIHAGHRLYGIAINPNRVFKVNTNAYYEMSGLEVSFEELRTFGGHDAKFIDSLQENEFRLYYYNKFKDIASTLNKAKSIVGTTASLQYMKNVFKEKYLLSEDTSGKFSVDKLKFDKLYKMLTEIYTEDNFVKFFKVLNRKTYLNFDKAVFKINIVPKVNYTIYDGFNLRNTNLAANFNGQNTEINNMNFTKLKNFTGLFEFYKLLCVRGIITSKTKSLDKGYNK
T1 sequence (P0DPI0 2-448 limits assumed): as above

In the case of `Cc1ccc(C23CC4CC(CC(CC(=O)NO)(C4)C2)C3)cc1`, the pIC50 (in general, −log10 of the IC50, conventionally taken in molar units) in [1] was 6.60.

Compound `O=C(CC12CC3CC(CC(F)(C3)C1)C2)NO` had a pIC50 in [1] of 5.51.

As to `O=C(C[C@@H](CCO)c1ccc(Cl)cc1Cl)NO`, the negative logarithm of the Ki (pKi) – broadly, −log10 of the Ki, conventionally taken in molar units – in [2] was 6.80.

In [1], `O=C(CC12CC3CC(C1)CC(c1ccc4ccccc4c1)(C3)C2)NO` showed a pIC50 of 6.52.

Regarding `O=C(CC12CC3CC(C1)CC(c1ccccc1)(C3)C2)NO`, in [2], the pKi is 6.12. In addition, the pIC50 in data set [1] is 6.30.

In [1], `O=C(CC12CC3CC(CC(Br)(C3)C1)C2)NO` had a pIC50 of 5.85.

Turning to `O=C(CC12CC3CC(CC(O)(C3)C1)C2)NO`, the pIC50 in [1] is 4.64.

In the case of `O=C(CC12CC3CC(CC(CO)(C3)C1)C2)NO`, in [1], the pIC50 is 5.47.

In data set [1], `O=C(CC12CC3CC(C1)CC(c1ccc([N+](=O)[O-])cc1[N+](=O)[O-])(C3)C2)NO` gave a negative-log IC50 (pIC50) of 6.40. Compared with the last compound, the pIC50 is 0.93 log units higher.

The compound `COC12CC3CC(CC(CC(=O)NO)(C3)C1)C2` gave a negative logarithm of the IC50 (pIC50) in data set [1] of 5.24.

With `O=C(CC12CC3CC(C1)CC(c1ccc([N+](=O)[O-])cc1)(C3)C2)NO`, the Activity result is listed as “Toxic” in data set [3], “Non-toxic” in [4], “Toxic” in data set [5] and “Toxic” in data set [7]. The result in [6] and in data set [8] was inactive. Moreover, the pIC50 in data set [1] was 6.30.

`O=C(CC12CC3CC(CC(Cl)(C3)C1)C2)NO`: the negative logarithm of the IC50 (pIC50) in data set [1] was 5.85.

`O=C(CC12CC3CC(CC(C3)C1)C2)NO`: the pKi in data set [2] was 6.34. Moreover, the negative logarithm of the IC50 (pIC50) in [1] was 6.00.

In the case of `CC(=O)OC12CC3CC(CC(CC(=O)NO)(C3)C1)C2`, in data set [1], the pIC50 was 4.62.

`O=C(CC12CC3CC(C1)CC(c1ccc(Br)cc1)(C3)C2)NO`: the Activity result is on record as “Toxic” in [9]; “Toxic” in data set [3]; “Non-toxic” in data set [4]; “Toxic” in data set [5]; “Toxic” in data set [7]. Moreover, the outcome in data set [6] and in data set [8] was inactive. The pKi in data set [2] is 7.57. In [1], this compound showed a pIC50 of 7.40.

For the compound `NCCCCCCCNC(=O)c1cc(CCC(=O)NO)c(CCC(O)(c2ccccc2)c2ccccc2)n1Cc1ccccc1`, the pKi in data set [2] is 6.12.

As for `COc1ccc(C23CC4CC(CC(CC(=O)NO)(C4)C2)C3)cc1`, the Activity result is “Toxic” in data set [3], “Non-toxic” in [4], “Toxic” in [5] and “Toxic” in data set [7]. Moreover, the result in [6] and in data set [8] was inactive. Besides, the negative logarithm of the Ki (pKi) in data set [2] was 6.89. In addition, in [1], the pIC50 was 6.60.

Compound `O=C(CC12CC3CC(C1)CC(C(=O)O)(C3)C2)NO` gave a negative-log IC50 (pIC50) in [1] of under 3.30.

For the compound `O=C(CC12CC3CC(C1)CC(c1ccc(-c4ccccc4)cc1)(C3)C2)NO`, in [1], the negative-log IC50 (pIC50) was 6.70.

On to `O=C(CC12CC3CC(C1)CC(c1ccc4c(c1)CCCC4)(C3)C2)NO`, for which the pIC50 in [1] was 6.00. Compared with the last compound, the pIC50 is 0.70 log units lower.

For `O=C(CC12CC3CC(C1)CC(c1ccc(Cl)cc1)(C3)C2)NO`, in data set [2], the negative-log Ki (pKi) is 7.57. The same compound had a pIC50 in data set [1] of 7.52.
